Assay results: ChEMBL document CHEMBL1122518, “N-benzylpiperazino derivatives of 3-nitro-4-hydroxycoumarin with H1 antihistamine and mast cell stabilizing properties” (J Med Chem, 1984)
Active and inactive are the calls of the source. The calls are words filed in the database; no cut-off is given here.

What was measured:
[1] = molecular target: Histamine H1 receptor (Cavia porcellus) (UniProt P31389); test: H1-antihistamine activity on guinea pig ileum; Inactive; type: functional, tissue-based
Procedure, shortened: (§1)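 Isolated guinea pig ileum under about 1 g tension, isotonic recording, histamine contractions. Method a: histamine curves repeated at rising antagonist levels in Tyrode; pA2 from a Schild plot of log(CR−1). Methods b/c: antagonist given 10 min (b) or 30 s (c) before double the ~50%-response histamine dose.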

Rattus norvegicus [2] = organism: Rattus norvegicus; test: Ability to inhibit the release of extravasated dye in the rat peritoneal fluids by 50%; type: functional, organism-based
Procedure, shortened: (§2)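 Rats sensitized ip with 2 mL of 1:5 rat antiserum in isotonic saline. 2 h later, 0.3 mL 5% Pontamine Sky Blue given iv, then after 30 s ip challenge with 5 mL Tyrode (heparin 50 μg/mL, ovalbumin 0.4 mg/mL). Compound ip in 1 mL saline 30 s before antigen; dose expressed as concentration in the 6 mL injected. Peritoneal fluid collected 5 min post-challenge.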

Rattus norvegicus [3] = organism: Rattus norvegicus; test: Ability to inhibit the release of histamine in the rat peritoneal fluids by 50%; type: functional, organism-based; procedure, shortened: as §2
Histamine H1 receptor = Histamine H1 receptor (Cavia porcellus, UniProt P31389); test: H1-antihistamine activity on guinea pig ileum; type: functional, tissue-based; conditions: read-out: pA2 (converted); procedure, shortened: as §1
Histamine H1 receptor, sequence (P31389 whole entry): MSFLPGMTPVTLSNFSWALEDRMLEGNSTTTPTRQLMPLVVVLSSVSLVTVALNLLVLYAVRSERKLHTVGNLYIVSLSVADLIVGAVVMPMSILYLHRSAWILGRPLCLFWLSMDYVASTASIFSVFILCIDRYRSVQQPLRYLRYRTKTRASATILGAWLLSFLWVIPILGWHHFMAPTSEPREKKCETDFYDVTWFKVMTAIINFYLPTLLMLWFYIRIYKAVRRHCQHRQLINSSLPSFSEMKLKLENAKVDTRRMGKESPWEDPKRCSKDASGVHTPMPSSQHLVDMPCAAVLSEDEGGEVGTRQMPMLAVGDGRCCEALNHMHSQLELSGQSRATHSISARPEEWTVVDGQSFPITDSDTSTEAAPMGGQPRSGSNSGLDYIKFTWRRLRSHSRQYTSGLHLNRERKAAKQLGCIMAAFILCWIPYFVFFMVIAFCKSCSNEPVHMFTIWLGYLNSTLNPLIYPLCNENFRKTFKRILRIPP

Histamine H1 receptor (Cavia porcellus), sequence (P31389 whole entry): as above

pA2 [1]	IC50 (Rattus norvegicus [2])	IC50 (Rattus norvegicus [3])	Kb (Histamine H1 receptor)	Structure (SMILES)
inactive	5.8 µM	0.74 µM	–	O=C(O)c1cc(=O)c2c(OCC(O)COc3cccc4oc(C(=O)O)cc(=O)c34)cccc2o1 [CROMOLYN SODIUM]
–	100 µM	–	0.158 µM	O=c1oc2cc(OCCN3CCN(Cc4ccc(Cl)cc4)CC3)ccc2c(O)c1[N+](=O)[O-]
–	29 µM	> 200 µM	–	COc1ccc(CN(CCN(C)C)c2ccccn2)cc1 [PYRILAMINE]
–	> 200 µM	28 µM	–	O=c1oc2cc(OCCCN3CCN(Cc4ccccc4)CC3)ccc2c(O)c1[N+](=O)[O-]
–	16 µM	2.6 µM	–	CCCc1c(OCC(O)CN2CCN(Cc3ccc(Cl)cc3)CC2)ccc2c(O)c([N+](=O)[O-])c(=O)oc12 (stereo not drawn)
–	5.8 µM	1.9 µM	0.001 µM	O=c1oc2cc(OCCCN3CCN(Cc4ccc(Cl)cc4)CC3)ccc2c(O)c1[N+](=O)[O-]
–	13 µM	< 2 µM	100 µM	CN1CCN(CCCOc2ccc3c(O)c([N+](=O)[O-])c(=O)oc3c2)CC1
–	83 µM	14 µM	–	O=c1oc2cc(CN3CCN(Cc4ccc(Cl)cc4)CC3)ccc2c(O)c1[N+](=O)[O-]
–	20 µM	< 2 µM	–	O=c1oc2cc(OCC(O)CN3CCN(Cc4ccc(Cl)cc4)CC3)ccc2c(O)c1[N+](=O)[O-] (stereo not drawn)
–	9.1 µM	> 200 µM	–	CN1CCC(=C2c3ccccc3CC(=O)c3sccc32)CC1 [KETOTIFEN]
